Data: ChEMBL document CHEMBL5042469, “Unique Molecular Interaction with the Histone Deacetylase 6 Catalytic Tunnel: Crystallographic and Biological Characterization of a Model Chemotype” (J Med Chem, 2021)
Each block holds one compound with its values, some of them ahead of it.

What was measured:
MV4-11 [1] = test: Induction of apoptosis in human MV4-11 cells assessed as viable cells at 0.50 uM incubated for 15 mins by Annexin-V/FITC staining based FACS analysis (reference value: 84.58%); format: functional; settings: MV4-11, 0.25 h, read-out: Activity
Outline: (§1)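 MV4-11 cells were dosed, then washed twice in cold PBS and resuspended in binding buffer at 1×10^6 cells/mL. Cells were stained with FITC-annexin V and propidium iodide for 15 min in the dark, diluted with binding buffer and analysed by flow cytometry within 1 h. Quadrants: LL viable, LR early apoptotic, UR late apoptotic. Duplicate experiments averaged; DMSO control.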

MV4-11 [2] = test: Induction of apoptosis in human MV4-11 cells assessed as viable cells at 1 uM incubated for 15 mins by Annexin-V/FITC staining based FACS analysis (reference value: 84.58%); format: functional; settings: MV4-11, 0.25 h, read-out: Activity; outline: as §1
MV4-11 [3] = test: Induction of apoptosis in human MV4-11 cells assessed as viable cells at 4 uM incubated for 15 mins by Annexin-V/FITC staining based FACS analysis (reference value: 84.58%); format: functional; settings: MV4-11, 0.25 h, read-out: Activity; outline: as §1
MV4-11 [4] = test: Induction of apoptosis in human MV4-11 cells assessed as viable cells at 2 uM incubated for 15 mins by Annexin-V/FITC staining based FACS analysis (reference value: 84.58%); format: functional; settings: MV4-11, 0.25 h, read-out: Activity; outline: as §1
MV4-11 [5] = test: Induction of apoptosis in human MV4-11 cells assessed as late apoptotic cells at 4 uM incubated for 15 mins by Annexin-V/FITC staining based FACS analysis (reference value: 4.36%); format: functional; settings: 0.25 h; outline: as §1
MV4-11 [6] = test: Induction of apoptosis in human MV4-11 cells assessed as early apoptotic cells at 0.25 uM incubated for 15 mins by Annexin-V/FITC staining based FACS analysis (reference value: 7.28%); format: functional; outline: as §1
MV4-11 [7] = test: Induction of apoptosis in human MV4-11 cells assessed as early apoptotic cells at 2 uM incubated for 15 mins by Annexin-V/FITC staining based FACS analysis (reference value: 7.28%); format: functional; settings: 0.25 h; outline: as §1
MV4-11 [8] = test: Induction of apoptosis in human MV4-11 cells assessed as late apoptotic cells at 0.50 uM incubated for 15 mins by Annexin-V/FITC staining based FACS analysis (reference value: 4.36%); format: functional; settings: dose 0.5 µM, 0.25 h; outline: as §1
[9] = Stability in mouse plasma assessed as compound remaining measured after 30 mins; format: ADME, cell-free; settings: read-out: Stability
MV4-11 [10] = test: Induction of apoptosis in human MV4-11 cells assessed as early apoptotic cells at 2 uM incubated for 15 mins by Annexin-V/FITC staining based FACS analysis (reference value: 0.70%); format: functional; settings: 0.25 h; outline: as §1
Histone deacetylase 2 = Histone deacetylase 2 (Homo sapiens, UniProt Q92769); test: Inhibition of full length human HDAC2 using FAM-labeled acetylated peptide as substrate by electrophoretic mobility shift assay
Outline: (§2)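 Full-length human HDAC isoform enzymatic assay by electrophoretic mobility shift, using a FAM-labelled acetylated peptide substrate. […] Values are the mean of duplicate experiments with 95% confidence intervals.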

Histone deacetylase 4 = Histone deacetylase 4 (Homo sapiens, UniProt P56524); test: Inhibition of full length human HDAC4 using FAM-labeled acetylated peptide as substrate by electrophoretic mobility shift assay; outline: as §2
Histone deacetylase 9 = Histone deacetylase 9 (Homo sapiens, UniProt Q9UKV0); test: Inhibition of full length human HDAC9 using FAM-labeled acetylated peptide as substrate by electrophoretic mobility shift assay; outline: as §2
[11] = Half life in human whole blood incubated for 1 hr; format: ADME, tissue-based
Outline: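 Compound was incubated in mouse plasma or in pooled human whole blood. […] Triplicate studies, averaged.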

[12] = target: T1, Protein deacetylase HDAC6 (Homo sapiens) (UniProt Q9UBN7); test: Binding affinity to human HDAC6 assessed as residence time by two-step reversible inhibition model
T1 sequence (whole entry): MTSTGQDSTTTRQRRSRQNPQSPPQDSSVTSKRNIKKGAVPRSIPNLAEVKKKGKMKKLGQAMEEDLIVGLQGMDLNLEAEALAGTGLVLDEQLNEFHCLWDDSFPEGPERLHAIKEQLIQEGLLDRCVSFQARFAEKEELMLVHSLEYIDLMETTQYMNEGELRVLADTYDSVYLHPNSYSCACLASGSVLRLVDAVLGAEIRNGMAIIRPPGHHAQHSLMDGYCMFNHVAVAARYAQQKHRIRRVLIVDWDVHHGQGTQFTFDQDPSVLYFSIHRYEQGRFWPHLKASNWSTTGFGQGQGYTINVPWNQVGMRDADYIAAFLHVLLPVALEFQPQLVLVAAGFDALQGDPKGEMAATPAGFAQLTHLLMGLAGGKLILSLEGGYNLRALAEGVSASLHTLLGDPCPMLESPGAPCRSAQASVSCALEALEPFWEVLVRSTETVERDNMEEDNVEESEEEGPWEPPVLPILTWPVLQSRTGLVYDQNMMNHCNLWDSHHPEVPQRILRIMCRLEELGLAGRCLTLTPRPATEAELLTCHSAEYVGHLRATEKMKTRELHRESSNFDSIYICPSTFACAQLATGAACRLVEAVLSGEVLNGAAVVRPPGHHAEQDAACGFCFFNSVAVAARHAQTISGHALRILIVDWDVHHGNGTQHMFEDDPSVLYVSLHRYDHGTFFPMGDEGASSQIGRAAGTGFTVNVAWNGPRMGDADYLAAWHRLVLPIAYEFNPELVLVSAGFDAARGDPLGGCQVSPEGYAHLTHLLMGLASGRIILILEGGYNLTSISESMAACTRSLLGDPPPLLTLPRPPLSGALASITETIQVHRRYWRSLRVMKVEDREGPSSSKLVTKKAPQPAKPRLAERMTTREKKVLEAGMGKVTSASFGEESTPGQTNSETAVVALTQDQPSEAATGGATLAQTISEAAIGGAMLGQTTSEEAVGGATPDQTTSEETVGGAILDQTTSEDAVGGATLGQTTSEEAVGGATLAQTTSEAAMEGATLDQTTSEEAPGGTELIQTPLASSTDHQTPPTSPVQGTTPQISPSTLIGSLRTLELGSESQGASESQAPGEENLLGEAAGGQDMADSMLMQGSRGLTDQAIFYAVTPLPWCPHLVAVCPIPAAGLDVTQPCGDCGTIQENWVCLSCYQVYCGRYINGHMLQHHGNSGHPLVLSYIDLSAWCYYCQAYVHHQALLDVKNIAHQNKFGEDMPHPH

[13] = Stability in mouse plasma assessed as compound remaining measured after 15 mins; format: ADME, cell-free; settings: read-out: Stability
[14] = Stability in human whole blood assessed as compound remaining measured after 60 mins; format: ADME, tissue-based; settings: read-out: Stability
[15] = Stability in mouse plasma measured assessed as compound remaining after 60 mins; format: ADME, cell-free; settings: read-out: Stability
[16] = Stability in human whole blood assessed as compound remaining measured after 30 mins; format: ADME, tissue-based; settings: read-out: Stability
Histone deacetylase 7 = Histone deacetylase 7 (Homo sapiens, UniProt Q8WUI4); test: Inhibition of full length human HDAC7 using FAM-labeled acetylated peptide as substrate by electrophoretic mobility shift assay; outline: as §2
MV4-11 [17] = test: Induction of apoptosis in human MV4-11 cells assessed as early apoptotic cells at 1 uM incubated for 15 mins by Annexin-V/FITC staining based FACS analysis (reference value: 0.70%); format: functional; settings: 0.25 h; outline: as §1
MV4-11 [18] = test: Induction of apoptosis in human MV4-11 cells assessed as late apoptotic cells at 2 uM incubated for 15 mins by Annexin-V/FITC staining based FACS analysis (reference value: 4.17%); format: functional; settings: 0.25 h; outline: as §1

Chain of Histone deacetylase 9 (Q9UKV0 whole entry): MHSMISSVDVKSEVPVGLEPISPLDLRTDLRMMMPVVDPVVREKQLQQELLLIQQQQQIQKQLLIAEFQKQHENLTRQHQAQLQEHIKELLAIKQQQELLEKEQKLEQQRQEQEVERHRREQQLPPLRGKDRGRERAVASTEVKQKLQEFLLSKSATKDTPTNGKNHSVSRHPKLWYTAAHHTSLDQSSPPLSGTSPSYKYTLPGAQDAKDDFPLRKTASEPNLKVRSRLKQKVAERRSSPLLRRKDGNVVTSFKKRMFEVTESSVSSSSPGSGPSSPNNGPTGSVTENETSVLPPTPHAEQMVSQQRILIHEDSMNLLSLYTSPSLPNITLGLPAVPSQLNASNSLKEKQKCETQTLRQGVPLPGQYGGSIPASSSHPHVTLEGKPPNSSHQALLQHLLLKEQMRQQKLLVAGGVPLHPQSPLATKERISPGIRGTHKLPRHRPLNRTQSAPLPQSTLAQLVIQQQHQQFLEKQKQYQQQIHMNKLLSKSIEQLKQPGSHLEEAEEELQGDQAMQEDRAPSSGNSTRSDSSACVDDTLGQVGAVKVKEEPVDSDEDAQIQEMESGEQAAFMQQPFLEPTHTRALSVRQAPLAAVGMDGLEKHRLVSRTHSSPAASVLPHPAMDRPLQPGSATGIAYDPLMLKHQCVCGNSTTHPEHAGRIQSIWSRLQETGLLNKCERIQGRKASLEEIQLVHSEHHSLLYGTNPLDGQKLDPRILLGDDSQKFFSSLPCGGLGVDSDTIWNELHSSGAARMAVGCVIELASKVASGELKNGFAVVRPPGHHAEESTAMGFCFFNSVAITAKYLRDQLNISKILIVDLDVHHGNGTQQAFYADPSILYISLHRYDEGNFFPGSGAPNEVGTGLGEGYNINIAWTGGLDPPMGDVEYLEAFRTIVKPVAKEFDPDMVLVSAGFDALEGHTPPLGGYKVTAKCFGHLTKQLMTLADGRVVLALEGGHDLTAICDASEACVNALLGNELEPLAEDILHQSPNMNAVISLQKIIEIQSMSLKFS
Chain of Histone deacetylase 7 (Q8WUI4 whole entry): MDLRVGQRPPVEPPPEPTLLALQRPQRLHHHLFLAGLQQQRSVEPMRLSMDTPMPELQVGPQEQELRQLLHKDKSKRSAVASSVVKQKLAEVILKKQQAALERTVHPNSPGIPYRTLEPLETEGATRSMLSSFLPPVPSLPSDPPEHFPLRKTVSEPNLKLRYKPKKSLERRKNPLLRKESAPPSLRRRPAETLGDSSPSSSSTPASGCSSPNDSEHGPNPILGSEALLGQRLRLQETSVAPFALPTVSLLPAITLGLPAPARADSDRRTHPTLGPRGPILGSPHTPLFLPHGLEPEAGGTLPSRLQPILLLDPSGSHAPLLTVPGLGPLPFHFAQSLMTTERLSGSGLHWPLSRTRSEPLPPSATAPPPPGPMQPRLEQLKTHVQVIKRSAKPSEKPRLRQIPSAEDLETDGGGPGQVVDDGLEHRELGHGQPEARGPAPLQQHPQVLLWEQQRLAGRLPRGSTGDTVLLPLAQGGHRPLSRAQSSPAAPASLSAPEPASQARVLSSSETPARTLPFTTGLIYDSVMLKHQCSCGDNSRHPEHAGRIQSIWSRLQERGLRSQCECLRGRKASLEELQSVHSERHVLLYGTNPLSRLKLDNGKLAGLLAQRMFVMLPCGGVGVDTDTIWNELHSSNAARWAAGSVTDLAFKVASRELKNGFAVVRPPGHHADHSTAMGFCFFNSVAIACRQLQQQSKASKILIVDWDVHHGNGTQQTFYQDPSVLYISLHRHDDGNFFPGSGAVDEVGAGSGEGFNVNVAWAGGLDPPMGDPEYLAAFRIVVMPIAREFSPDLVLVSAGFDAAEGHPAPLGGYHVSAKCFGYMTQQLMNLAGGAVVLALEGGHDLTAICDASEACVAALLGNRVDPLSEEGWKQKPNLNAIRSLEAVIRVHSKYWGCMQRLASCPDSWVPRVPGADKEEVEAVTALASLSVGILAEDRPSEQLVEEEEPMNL
Chain of Histone deacetylase 4 (P56524 whole entry): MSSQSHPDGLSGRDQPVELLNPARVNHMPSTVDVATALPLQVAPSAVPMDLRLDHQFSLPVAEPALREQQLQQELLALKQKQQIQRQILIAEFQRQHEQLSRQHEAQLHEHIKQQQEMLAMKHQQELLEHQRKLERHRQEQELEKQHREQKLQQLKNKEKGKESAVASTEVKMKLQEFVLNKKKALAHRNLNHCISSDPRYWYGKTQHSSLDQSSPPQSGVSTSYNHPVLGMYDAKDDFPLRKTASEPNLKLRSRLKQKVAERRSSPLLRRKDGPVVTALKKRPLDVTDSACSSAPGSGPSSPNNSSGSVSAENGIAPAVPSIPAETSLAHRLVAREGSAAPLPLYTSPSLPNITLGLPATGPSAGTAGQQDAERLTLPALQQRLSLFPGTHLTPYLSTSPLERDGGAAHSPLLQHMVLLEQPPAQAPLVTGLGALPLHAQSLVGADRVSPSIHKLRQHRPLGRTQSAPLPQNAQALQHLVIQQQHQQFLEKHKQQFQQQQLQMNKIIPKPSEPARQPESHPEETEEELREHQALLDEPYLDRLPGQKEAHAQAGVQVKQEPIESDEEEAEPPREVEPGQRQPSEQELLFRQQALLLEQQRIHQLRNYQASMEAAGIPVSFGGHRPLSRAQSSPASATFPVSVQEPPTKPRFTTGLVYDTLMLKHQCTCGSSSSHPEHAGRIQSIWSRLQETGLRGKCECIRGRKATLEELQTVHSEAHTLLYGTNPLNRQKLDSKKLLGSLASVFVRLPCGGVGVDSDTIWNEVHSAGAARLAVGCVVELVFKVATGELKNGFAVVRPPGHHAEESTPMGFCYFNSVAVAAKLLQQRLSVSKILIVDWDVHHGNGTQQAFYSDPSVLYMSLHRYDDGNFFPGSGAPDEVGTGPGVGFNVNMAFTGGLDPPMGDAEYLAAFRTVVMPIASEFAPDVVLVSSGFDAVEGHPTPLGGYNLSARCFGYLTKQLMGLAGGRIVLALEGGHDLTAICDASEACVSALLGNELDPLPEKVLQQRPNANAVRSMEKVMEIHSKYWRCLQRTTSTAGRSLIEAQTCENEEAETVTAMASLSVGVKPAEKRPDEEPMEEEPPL
Chain of Histone deacetylase 2 (Q92769 whole entry, canonical isoform): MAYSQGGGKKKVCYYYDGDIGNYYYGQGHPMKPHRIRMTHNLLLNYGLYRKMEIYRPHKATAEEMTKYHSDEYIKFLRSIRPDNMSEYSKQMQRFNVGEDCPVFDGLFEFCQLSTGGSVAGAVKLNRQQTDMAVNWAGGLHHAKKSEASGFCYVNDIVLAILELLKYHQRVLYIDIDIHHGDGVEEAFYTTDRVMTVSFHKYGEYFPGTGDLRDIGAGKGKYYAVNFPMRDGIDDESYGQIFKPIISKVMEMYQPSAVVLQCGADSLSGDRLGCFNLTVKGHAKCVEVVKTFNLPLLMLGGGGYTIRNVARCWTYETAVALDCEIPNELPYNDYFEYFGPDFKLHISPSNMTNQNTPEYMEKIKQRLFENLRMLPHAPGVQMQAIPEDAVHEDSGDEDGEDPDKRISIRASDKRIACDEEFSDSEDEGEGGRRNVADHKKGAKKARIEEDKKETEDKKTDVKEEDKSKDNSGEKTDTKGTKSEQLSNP

SMILES: O=C(CCCCCCNC(=O)c1cnc(N(c2ccccc2)c2ccccc2Cl)nc1)NO [CITARINOSTAT]
viability at 0.5 µM (MV4-11 [1]): 81.4%
viability at 1 µM (MV4-11 [2]): 68.4%
viability at 4 µM (MV4-11 [3]): 40.9%
viability at 2 µM (MV4-11 [4]): 42.4%
Activity (MV4-11 [5]): 15.54%
Activity (MV4-11 [6]): 7.93%
Activity (MV4-11 [7]): 27.95%
Activity (MV4-11 [8]): 5.77%

remaining at 0.5 h [9]: 79.8%
IC50 (Histone deacetylase 2): 4.97 µM
IC50 (Histone deacetylase 4): > 10 µM
IC50 (Histone deacetylase 9): 2.75 µM
t1/2 [11]: 1.8 h
TIME [12]: 2.37 h
remaining at 0.25 h [13]: 88.1%
remaining at 1 h [14]: 68.9%
remaining at 1 h [15]: 68%
remaining at 0.5 h [16]: 80.8%
IC50 (Histone deacetylase 7): 7.29 µM
SMILES: O=C(NO)c1ccc(CN(Cc2cccnc2)S(=O)(=O)c2cc(F)c(F)c(F)c2F)cc1
Activity (MV4-11 [10]): 2.45%
Activity (MV4-11 [17]): 1.84%
Activity (MV4-11 [18]): 15.44%
